Here are results for three molecules from article PMC7888308 (ACS Pharmacology & Translational Science, 2021).

One may read the aqueous solubility as how much of the substance goes into solution per volume.

SMILES strings stand for the structures. Residue numbers refer to the chain shown, from its start. Converted amounts (≈) assume the structure as drawn.

The conditions of series [1]: pH 6.8 phosphate buffer at 20 °C; cited from earlier work.
The next series deals with T1, UGT1A1 P152T (Homo sapiens, UniProt P22309, P152T).
T1 sequence (P22309 26-533 P152T): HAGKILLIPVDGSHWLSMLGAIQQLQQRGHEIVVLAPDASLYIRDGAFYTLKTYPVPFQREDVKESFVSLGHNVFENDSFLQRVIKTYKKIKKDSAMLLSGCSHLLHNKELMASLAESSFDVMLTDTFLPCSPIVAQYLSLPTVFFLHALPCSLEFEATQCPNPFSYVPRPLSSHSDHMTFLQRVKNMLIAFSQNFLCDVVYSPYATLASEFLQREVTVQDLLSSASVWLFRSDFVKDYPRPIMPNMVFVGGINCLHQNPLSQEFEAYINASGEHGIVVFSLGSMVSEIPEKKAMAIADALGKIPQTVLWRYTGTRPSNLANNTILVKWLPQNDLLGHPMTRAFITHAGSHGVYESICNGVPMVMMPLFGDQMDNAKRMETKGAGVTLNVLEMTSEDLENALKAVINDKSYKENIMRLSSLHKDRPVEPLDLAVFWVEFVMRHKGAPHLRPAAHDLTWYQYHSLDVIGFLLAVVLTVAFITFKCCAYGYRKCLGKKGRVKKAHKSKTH
Nature of the series: glucuronidation by UGT1A1 P152T expressed in COS-7 cells. The format is in vitro ADME. Particulars: 20 μM drug, 24 h, compared to wild-type UGT1A1.

A further series addresses T2, UGT1A9 H217Y (Homo sapiens, UniProt O60656, H217Y).
T2 sequence (O60656 26-530 H217Y): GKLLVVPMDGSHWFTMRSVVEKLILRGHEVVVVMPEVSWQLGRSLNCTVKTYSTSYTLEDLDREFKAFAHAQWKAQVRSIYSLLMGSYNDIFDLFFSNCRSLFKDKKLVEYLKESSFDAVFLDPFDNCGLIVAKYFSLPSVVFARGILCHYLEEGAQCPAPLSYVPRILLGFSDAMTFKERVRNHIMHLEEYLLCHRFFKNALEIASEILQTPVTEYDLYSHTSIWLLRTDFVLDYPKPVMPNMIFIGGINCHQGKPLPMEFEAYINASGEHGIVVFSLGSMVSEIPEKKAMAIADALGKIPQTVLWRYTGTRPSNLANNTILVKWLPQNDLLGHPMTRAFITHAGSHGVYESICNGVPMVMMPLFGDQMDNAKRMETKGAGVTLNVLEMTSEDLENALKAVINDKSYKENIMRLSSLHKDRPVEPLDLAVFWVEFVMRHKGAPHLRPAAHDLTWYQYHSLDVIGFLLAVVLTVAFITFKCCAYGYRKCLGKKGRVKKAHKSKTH
Nature of the series: CAB glucuronidation by UGT1A9 H217Y expressed in COS-7 cells. Type of series: in vitro ADME.

The target of a further series is T3, UGT1A9 R464G (Homo sapiens, UniProt O60656, R464G).
T3 sequence (O60656 26-530 R464G): T2 sequence (O60656 26-530 H217Y) with Y192H, R439G
Nature of the series: CAB glucuronidation by UGT1A9 R464G expressed in COS-7 cells. The format is in vitro ADME.

A further series relates to UGT1A9. Particulars: reaction phenotyping; cited from earlier work.
A further series relates to human liver microsomes. As to the kind of experiment: human liver microsome metabolism experiment. Particulars: CAB 10 μM, microsomes 0.5 mg/mL, UDPGA, 60 min, 37 °C. Type of series: in vitro ADME. In a few lines: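 Pooled liver microsomes (50 mixed-sex donors, 0.5 mg/mL) were preincubated 5 min at 37 °C with test compound (10 μM) in 100 mM potassium phosphate, pH 7.4. A UGT reaction mixture containing 25 mM UDPGA plus alamethicin was added, and reactions ran 60 min at 37 °C. Acetonitrile quench, centrifugation, drying and methanol reconstitution followed. Glucuronide was detected by LC–MS/MS using the m/z 582 → 406 transition.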
On the technique in general: Microsomes from liver hold many membrane-bound enzymes, among them those of drug oxidation.

For series [2] the following is noted: HPTN 077 participants, South Africa, Brazil, Malawi, United States; cited from earlier work.
In another series the test system is HIV integrase. Particulars: in vitro assays; cited from earlier work.
For another series, the target named is T4, wild-type UGT1A1 (Homo sapiens, UniProt P22309).
T4 sequence (P22309 26-533): T1 sequence (P22309 26-533 P152T) with T127P
As to the kind of experiment: glucuronidation by wild-type UGT1A1 expressed in COS-7 cells. The format is in vitro ADME. Particulars: 20 μM drug, 24 h.

The test system of the next series is human kidney microsomes. As to the kind of experiment: human kidney microsome metabolism experiment. The format is in vitro ADME. Particulars: CAB 10 μM, microsomes 0.5 mg/mL, UGT cofactor, 60 min, 37 °C.
The next series relates to UGT1A1. Particulars: reaction phenotyping; cited from earlier work.
The target of a further series is T5, UGT1A9 wild-type (Homo sapiens, UniProt O60656).
T5 sequence (O60656 26-530): T2 sequence (O60656 26-530 H217Y) with Y192H
Nature of the series: CAB glucuronidation by UGT1A9 wild-type expressed in COS-7 cells. The format is in vitro ADME.

As to `C[C@H]1CO[C@@H]2Cn3cc(C(=O)NCc4ccc(F)cc4F)c(=O)c(O)c3C(=O)N12` [CAB, Cabotegravir], in series [1], the aqueous solubility was 15 µg/mL (≈ 37 µM). For the same molecule, the “glucuronidated metabolite in cells expressing UGT1A1 P152T” value (from here on “glucuronidated metabolite”) at UGT1A1 P152T was “undetectable”. For the same molecule, the “formation of CAB-glucuronide by UGT1A9 H217Y” value on UGT1A9 H217Y (24 h incubation with CAB) was “not observed”. Also, the “CAB-glucuronide production by UGT1A9 H217Y” value on UGT1A9 H217Y (48 h treatment with CAB) is “able to detect”. The “formation of CAB-glucuronide by UGT1A9 R464G” value on UGT1A9 R464G (24 h incubation with CAB) is “not observed”. Also, the “CAB-glucuronide production by UGT1A9 R464G” value at UGT1A9 R464G (48 h treatment with CAB) was “not detectable above the background”. Moreover, the “fractional contribution of UGT1A9 to CAB metabolism” value in the series on UGT1A9 is recorded as 0.33. Also, in the series on human liver microsomes, the “additional metabolites in human liver microsomes” value is “no additional metabolites of CAB were detected” and the “metabolite formed in human liver microsomes” value was “identified as CAB-glucuronide”. Moreover, the tolerability entry in series [2] is recorded as “well tolerated”. Besides, the “efficacy of inhibition of integrase-catalyzed viral DNA strand transfer” value in the series with HIV integrase was “low or subnanomolar”. The “glucuronidation in cells transfected with wild-type UGT1A1” value on wild-type UGT1A1 is reported as “readily glucuronidated”. Also, in the series with human kidney microsomes, the “metabolite formation in human kidney microsomes” value is given as “observed the formation of CAB-glucuronide”. The “fractional contribution of UGT1A1 to CAB metabolism” value in the series with UGT1A1 was 0.67. In addition, the “formation of CAB-glucuronide by UGT1A9 wild-type” value at UGT1A9 wild-type (24 h incubation with CAB) was “not observed”. The “CAB-glucuronide production by UGT1A9 wild-type” value at UGT1A9 wild-type (48 h treatment with CAB) is given as “able to detect”.

For the molecule `C[C@@H]1CCO[C@H]2Cn3cc(C(=O)NCc4ccc(F)cc4F)c(=O)c(O)c3C(=O)N12` [DTG, dolutegravir], the “glucuronidated metabolite” value on UGT1A1 P152T is reported as “undetectable”. Besides, the “glucuronidation in cells transfected with wild-type UGT1A1” value on wild-type UGT1A1 is “readily glucuronidated”.

Regarding `CCc1c2c(nc3ccc(O)cc13)-c1cc3c(c(=O)n1C2)COC(=O)[C@]3(O)CC` [SN-38, 7-ethyl-10-hydroxycamptothecin], the “glucuronidated metabolite” value at UGT1A1 P152T is reported as “marked reduction”.
